Converted amounts (≈) assume the structure as drawn. The source made the active and inactive calls. The calls are words filed in the database; no cut-off is given here.
Experiments:
Cytomegalovirus [1] = assay: Compound was evaluated for anti-herpesvirus activity against Cytomegalovirus (AD169) strain plaques in infected human fibroblast (MRC-5) cells; format: functional, organism-based; settings: Human betaherpesvirus 5, MRC5
How it was run: (§1)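 Plaque-reduction assay in human fibroblast (MRC-5) cells infected with virus. IC50 is the compound concentration that halves the plaque count.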

Human alphaherpesvirus 3 [2] = assay: Compound was evaluated for anti-herpesvirus activity against Varicella Zoster virus (Ellen) strain; format: functional, organism-based; how it was run: as §1
Visna-maedi virus [3] = assay: Compound was evaluated for anti-retrovirus activity against Visna virus (K184) strain in infected sheep choroid plexus cells; format: functional
How it was run: (§2)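 Infected sheep choroid plexus (SCP) cells. MIC is the lowest concentration that completely prevents virus cytopathic effect.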

Human alphaherpesvirus 1 [4] = assay: Compound was evaluated for anti-herpesvirus activity against Herpes simplex virus-1 (SC16) strain; Not active; format: functional, organism-based
[5] = Compound was evaluated for the inhibition of cell replication sheep choroid plexus (SCP) cells; format: functional; settings: Ovis aries; read-out: CD50 (the source's name)
How it was run: (§3)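 Cytotoxicity in uninfected cells, measured as inhibition of DNA synthesis by [3H]thymidine incorporation. CD50 is the concentration giving 50% inhibition of cell replication.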

Human alphaherpesvirus 2 [6] = assay: Compound was evaluated for anti-herpesvirus activity against Herpes simplex virus-2 (MS) strain; format: functional, organism-based; how it was run: as §1
[7] = system: Human immunodeficiency virus 1; assay: Compound was evaluated for anti-retrovirus activity against HIV-1 (D34) Diagen strain; Not active; format: functional, organism-based
MRC5 [8] = assay: Compound was evaluated for the inhibition of cell replication of human fibroblast (MRC-5) cells; format: functional; settings: read-out: CD50 (the source's name); how it was run: as §3
Human alphaherpesvirus 1 [9] = assay: Compound was evaluated for anti-herpesvirus activity against Herpes simplex virus-1 (SC16) strain; format: functional, organism-based
[10] = system: Human immunodeficiency virus 1; assay: Compound was evaluated for anti-retrovirus activity against HIV-1 (D34) Diagen strain; format: functional, organism-based
[11] = Compound was evaluated for the inhibition of cell replication human peripheral blood lymphocytes (PBL's); format: functional; settings: read-out: CD50 (the source's name); how it was run: as §3
Cytomegalovirus [12] = assay: Compound was evaluated for anti-herpesvirus activity against Cytomegalovirus (AD169) strain plaques in infected human fibroblast (MRC-5) cells.; format: functional, organism-based; settings: Human betaherpesvirus 5, MRC5; how it was run: as §1
Human alphaherpesvirus 3 [13] = assay: Compound was evaluated for anti-herpesvirus activity against Varicella Zoster virus (Ellen) strain; Not active; format: functional, organism-based; how it was run: as §1
Human alphaherpesvirus 2 [14] = assay: Compound was evaluated for anti-herpesvirus activity against Herpes simplex virus-2 (MS) strain; Not active; format: functional, organism-based; how it was run: as §1
Cytomegalovirus [15] = assay: Compound was evaluated for anti-herpesvirus activity against Cytomegalovirus (AD169) strain plaques in infected human fibroblast (MRC-5) cells; Not active; format: functional, organism-based; how it was run: as §1
PBL = assay: Compound was evaluated for the inhibition of cell replication human peripheral blood lymphocytes (PBL's).; format: functional; settings: read-out: CD50 (the source's name); how it was run: as §3
MRC5 [16] = assay: Compound was evaluated for the inhibition of cell replication of human fibroblast (MRC-5) cells.; format: functional; settings: read-out: CD50 (the source's name); how it was run: as §3
[17] = Compound was evaluated for the inhibition of cell replication sheep choroid plexus (SCP) cells.; format: functional; settings: Ovis aries; read-out: CD50 (the source's name); how it was run: as §3
Visna-maedi virus [18] = assay: Compound was evaluated for anti-retrovirus activity against Visna virus (K184) strain in infected sheep choroid plexus cells.; format: functional; how it was run: as §2
[19] = Compound was evaluated for the inhibition of DNA synthesis in uninfected cells; format: functional; settings: read-out: CD50 (the source's name); how it was run: as §3
[20] = Second dissociation constant was determined; format: ADME
Visna-maedi virus [21] = assay: Compound was evaluated for anti-retrovirus activity against Visna virus (K184) strain in infected sheep choroid plexus cells; Not active; format: functional, organism-based
Cytomegalovirus [22] = assay: Compound was evaluated for anti-herpes virus activity against Cytomegalovirus (AD169) strain plaques in infected human fibroblast (MRC-5) cells; Not active; format: functional, organism-based; how it was run: as §1
Human alphaherpesvirus 1 [23] = assay: Compound was evaluated for anti-herpesvirus activity against Herpes simplex virus-1 (SC16) strain.; format: functional, organism-based
Human alphaherpesvirus 3 [24] = assay: Compound was evaluated for anti-herpesvirus activity against Varicella Zoster virus (Ellen) strain.; format: functional, organism-based; how it was run: as §1
Human alphaherpesvirus 2 [25] = assay: Compound was evaluated for anti-herpesvirus activity against Herpes simplex virus-2 (MS) strain.; format: functional, organism-based; how it was run: as §1

| Compound | IC50 (Human alphaherpesvirus 3 [2]) | MIC (Visna-maedi virus [3]) | IC50 (Human alphaherpesvirus 1 [4]) | CC50 [5] | IC50 (Human alphaherpesvirus 2 [6]) | CC50 (MRC5 [8]) | MIC (Visna-maedi virus [21]) | also measured |
| --- | --- | --- | --- | --- | --- | --- | --- | --- |
| Nc1nc(O)c2ncn(CC/C=C/P(=O)(O)O)c2n1 | 190 µM | 0.35 µM (≈ 0.0998 µg/mL) | Not Active | 1.3 µM | 90 µM | 4.5 µM | – | IC50 (Cytomegalovirus [1]): 52 µM; IC50 [7]: Not Active |
| Nc1nc(O)c2ncn(OCC/C=C/P(=O)(O)O)c2n1 | < 10 µM | < 0.01 µM | – | 0.13 µM | < 10 µM | 0.1 µM | – | IC50 (Cytomegalovirus [1]): 0.53 µM; IC50 (Human alphaherpesvirus 1 [9]): < 10 µM; IC50 [10]: 0.1 µM; CC50 [11]: 0.23 µM |
| Nc1nc(O)c2ncn(OCC/C=C\P(=O)(O)O)c2n1 | – | 0.1 µM (≈ 0.0301 µg/mL) | Not Active | 11.7 µM | – | 26 µM | – | IC50 (Cytomegalovirus [12]): 178 µM; IC50 (Human alphaherpesvirus 3 [13]): Not Active; IC50 (Human alphaherpesvirus 2 [14]): Not Active; IC50 [7]: Not Active |
| Nc1ncnc2c1ncn2CC/C=C/P(=O)(O)O | – | 20 µM (≈ 5.38 µg/mL) | Not Active | 137 µM | – | 260 µM | – | IC50 (Human alphaherpesvirus 3 [13]): Not Active; IC50 (Human alphaherpesvirus 2 [14]): Not Active; IC50 [7]: Not Active; IC50 (Cytomegalovirus [15]): Not Active |
| Cc1cn([C@H]2C[C@H](N=[N+]=[N-])[C@@H](CO)O2)c(=O)[nH]c1=O [ZIDOVUDINE] | – | – | – | – | – | – | – | CC50 (PBL): 13 µM; CC50 (MRC5 [16]): 72 µM; CC50 [17]: > 370 µM; MIC (Visna-maedi virus [18]): 5.6 µM (≈ 1.5 µg/mL) |
| Nc1ncnc2c1ncn2OCC/C=C/P(=O)(O)O | – | 82 µM (≈ 23.4 µg/mL) | Not Active | – | – | 330 µM | – | IC50 [10]: 10.2 µM; CC50 [11]: 130 µM; IC50 (Human alphaherpesvirus 3 [13]): Not Active; IC50 (Human alphaherpesvirus 2 [14]): Not Active; IC50 (Cytomegalovirus [15]): Not Active |
| Nc1nc2c(ncn2CCOCP(=O)(O)O)c(=O)[nH]1 [GS-438] | – | – | – | – | – | – | – | CC50 [19]: 8.6 µM; pKa [20]: 6.5 |
| Nc1nc(O)c2ncn(OC(/C=C/P(=O)(O)O)CO)c2n1 (stereo not drawn) | – | – | – | – | – | – | inactive | pKa ([20]; read-out: pKa E2): 6.6 |
| Nc1nc(O)c2ncn(CC(/C=C/P(=O)(O)O)CO)c2n1 (stereo not drawn) | 17 µM | – | – | – | 66 µM | 20 µM | – | IC50 (Cytomegalovirus [1]): < 9 µM; IC50 (Human alphaherpesvirus 1 [9]): 60 µM; IC50 [7]: Not Active |
| Nc1ncnc2c1ncn2CC(/C=C/P(=O)(O)O)CO (stereo not drawn) | 16 µM | – | – | – | 91 µM | 189 µM | – | IC50 (Cytomegalovirus [1]): 35 µM; IC50 (Human alphaherpesvirus 1 [9]): 137 µM; IC50 [7]: Not Active |
| Nc1ncnc2c1ncn2CC/C=C\P(=O)(O)O | – | – | – | – | – | – | inactive | – |
| Nc1nc2c(ncn2CC/C=C\P(=O)(O)O)c(=O)[nH]1 | – | – | – | – | – | – | inactive | – |
| Nc1ncnc2c1ncn2OCCOCP(=O)(O)O | 280 µM | 8 µM (≈ 2.31 µg/mL) | Not Active | 173 µM | 270 µM | 173 µM | – | IC50 [10]: 0.24 µM; IC50 (Cytomegalovirus [15]): Not Active |
| Nc1nc(N)c2ncn(CC/C=C/P(=O)(O)O)c2n1 | – | 2.1 µM (≈ 0.597 µg/mL) | Not Active | 95 µM | – | 222 µM | – | IC50 (Cytomegalovirus [22]): Not Active; IC50 [10]: 9.8 µM; IC50 (Human alphaherpesvirus 3 [13]): Not Active; IC50 (Human alphaherpesvirus 2 [14]): Not Active |
| Nc1ncnc2c1ncn2OC(/C=C/P(=O)(O)O)CO (stereo not drawn) | – | – | – | – | – | – | inactive | – |
| Nc1nc2c(ncn2COCCO)c(=O)[nH]1 [ACYCLOVIR] | – | – | – | – | – | – | – | IC50 (Human alphaherpesvirus 1 [23]): 3.9 µM; IC50 (Human alphaherpesvirus 3 [24]): 21 µM; IC50 (Human alphaherpesvirus 2 [25]): 4.3 µM; IC50 (Cytomegalovirus [12]): 93 µM; CC50 (MRC5 [16]): 355 µM |
| Nc1nc(O)c2ncn(OCC(/C=C/P(=O)(O)O)CO)c2n1 (stereo not drawn) | 15 µM | – | – | – | 177 µM | 19 µM | – | IC50 (Cytomegalovirus [1]): 44 µM; IC50 (Human alphaherpesvirus 1 [9]): 295 µM; IC50 [10]: 8.9 µM |
| Nc1ccn(OC(/C=C/P(=O)(O)O)CO)c(=O)n1 (stereo not drawn) | – | – | – | – | – | – | inactive | – |
| C=C(/C=C/P(=O)(O)O)Cn1cnc2c(O)nc(N)nc21 | – | – | – | – | – | – | inactive | – |

Source: ChEMBL document CHEMBL1126681, “Novel acyclonucleotides: synthesis and antiviral activity of alkenylphosphonic acid derivatives of purines and a pyrimidine” (J Med Chem, 1993)
